Measured values from ChEMBL document CHEMBL1155468, “Syntheses and evaluation of anticonvulsant profile and teratogenicity of novel amide derivatives of branched aliphatic carboxylic acids with 4-aminobenzensulfonamide” (J Med Chem, 2010).
Activity calls are given as the source filed them. The rule behind the calls is not given here.

Tests used:
Mus musculus [1] = experiment: Anticonvulsant activity in CF1 albino mouse assessed as inhibition of subcutaneous pentylenetetrazole-induced seizures at 30 mg/kg, ip after 0.5 hrs; format: functional, organism-based; set-up: dose 30 mg/kg
Summary of the method: (§1)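 Adult male CF no. 1 albino mice (18-25 g) dosed ip with compound suspended in 0.5% methylcellulose (0.01 mL/g). Convulsant: pentylenetetrazol dissolved in 0.9% saline as a 0.85% solution for mice, given subcutaneously.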

Mus musculus [2] = experiment: Anticonvulsant activity in CF1 albino mouse assessed as inhibition of subcutaneous pentylenetetrazole-induced seizures at 100 mg/kg, ip after 0.5 hrs; format: functional, organism-based; set-up: dose 100 mg/kg; summary of the method: as §1
Mus musculus [3] = experiment: Anticonvulsant activity in CF1 albino mouse assessed as inhibition of subcutaneous pentylenetetrazole-induced seizures at 300 mg/kg, ip after 0.5 hrs; format: functional, organism-based; set-up: dose 300 mg/kg; summary of the method: as §1
Mus musculus [4] = experiment: Anticonvulsant activity in CF1 albino mouse assessed as inhibition of subcutaneous pentylenetetrazole-induced seizures at 30 mg/kg, ip after 4 hrs; format: functional, organism-based; set-up: dose 30 mg/kg; summary of the method: as §1
Mus musculus [5] = experiment: Anticonvulsant activity in CF1 albino mouse assessed as inhibition of subcutaneous pentylenetetrazole-induced seizures at 100 mg/kg, ip after 4 hrs; format: functional, organism-based; set-up: dose 100 mg/kg; summary of the method: as §1
Mus musculus [6] = experiment: Teratogenic effect in SWV mouse assessed as resorptions at 729 mg/kg, ip administered on morning of day 8 of gestation; format: toxicity, organism-based; set-up: dose 729 mg/kg, route intraperitoneal; conditions: in vivo
Summary of the method: (§2)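 SWV inbred mice: two-month-old nulligravid females mated overnight with males and checked for vaginal plugs next morning; gestation onset taken as 10 p.m. the previous night. On gestation day 8.5 each dam got one ip injection, 0.55–2.7 mmol/kg, in 25% aqueous Cremophor EL (vehicle controls dosed alike), 10 μL/g body weight. Litters and implants tallied; resorptions and live fetuses reported as counts with percentages.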

Mus musculus [7] = experiment: Teratogenic effect in SWV mouse assessed as resorptions at 486 mg/kg, ip administered on morning of day 8 of gestation; format: toxicity, organism-based; set-up: dose 486 mg/kg, route intraperitoneal; conditions: in vivo; summary of the method: as §2
Mus musculus [8] = experiment: Teratogenic effect in SWV mouse assessed as resorptions at 294 mg/kg, ip administered on morning of day 8 of gestation; format: toxicity, organism-based; set-up: dose 294 mg/kg, route intraperitoneal; conditions: in vivo; summary of the method: as §2
Mus musculus [9] = experiment: Teratogenic effect in SWV mouse assessed as resorptions at 148 mg/kg, ip administered on morning of day 8 of gestation; format: toxicity, organism-based; set-up: dose 148 mg/kg, route intraperitoneal; conditions: in vivo; summary of the method: as §2
Mus musculus [10] = experiment: Teratogenic effect in SWV mouse assessed as fetuses with neural tube deffects at 729 mg/kg, ip administered on morning of day 8 of gestation; format: toxicity, organism-based; set-up: dose 729 mg/kg, route intraperitoneal; conditions: in vivo
Summary of the method: (§3)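 Two-month-old nulligravid SWV females were mated overnight and checked for vaginal plugs the next morning; gestation onset was set at 10 p.m. the previous night. On gestation day 8.5, each dam received a single ip injection (0.55-2.7 mmol/kg range) or vehicle (25% aqueous Cremophor EL) at 10 μL/g body weight. Litters were scored for implants, resorptions, live and dead fetuses, and fetuses with neural tube defects.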

Mus musculus [11] = experiment: Teratogenic effect in SWV mouse assessed as fetuses with neural tube deffects at 486 mg/kg, ip administered on morning of day 8 of gestation; format: toxicity, organism-based; set-up: dose 486 mg/kg, route intraperitoneal; conditions: in vivo; summary of the method: as §3
Mus musculus [12] = experiment: Teratogenic effect in SWV mouse assessed as fetuses with neural tube deffects at 294 mg/kg, ip administered on morning of day 8 of gestation; format: toxicity, organism-based; set-up: dose 294 mg/kg, route intraperitoneal; conditions: in vivo; summary of the method: as §3
Mus musculus [13] = experiment: Teratogenic effect in SWV mouse assessed as fetuses with neural tube deffects at 148 mg/kg, ip administered on morning of day 8 of gestation; format: toxicity, organism-based; set-up: dose 148 mg/kg, route intraperitoneal; conditions: in vivo; summary of the method: as §3
Mus musculus [14] = experiment: Teratogenic effect in SWV mouse assessed as live fetuses at 729 mg/kg, ip administered on morning of day 8 of gestation; format: toxicity, organism-based; set-up: dose 729 mg/kg, route intraperitoneal; conditions: in vivo; summary of the method: as §2
Mus musculus [15] = experiment: Teratogenic effect in SWV mouse assessed as live fetuses at 486 mg/kg, ip administered on morning of day 8 of gestation; format: toxicity, organism-based; set-up: dose 486 mg/kg, route intraperitoneal; conditions: in vivo; summary of the method: as §2
Mus musculus [16] = experiment: Teratogenic effect in SWV mouse assessed as live fetuses at 294 mg/kg, ip administered on morning of day 8 of gestation; format: toxicity, organism-based; set-up: dose 294 mg/kg, route intraperitoneal; conditions: in vivo; summary of the method: as §3
Mus musculus [17] = experiment: Teratogenic effect in SWV mouse assessed as live fetuses at 148 mg/kg, ip administered on morning of day 8 of gestation; format: toxicity, organism-based; set-up: dose 148 mg/kg, route intraperitoneal; conditions: in vivo; summary of the method: as §3
Mus musculus [18] = experiment: Anticonvulsant activity in CF1 albino mouse assessed as inhibition of maximal electroshock-induced seizures at 30 mg/kg, ip after 0.5 hrs; format: functional, organism-based; set-up: dose 30 mg/kg
Summary of the method: (§4)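 Test compounds suspended in 0.5% methylcellulose and given ip to adult male CF no. 1 albino mice (18-25 g) at 0.01 mL/g body weight before maximal electroshock challenge.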

Mus musculus [19] = experiment: Anticonvulsant activity in CF1 albino mouse assessed as inhibition of maximal electroshock-induced seizures at 100 mg/kg, ip after 0.5 hrs; format: functional, organism-based; set-up: dose 100 mg/kg; summary of the method: as §4
Mus musculus [20] = experiment: Anticonvulsant activity in CF1 albino mouse assessed as inhibition of maximal electroshock-induced seizures at 300 mg/kg, ip after 0.5 hrs; format: functional, organism-based; set-up: dose 300 mg/kg; summary of the method: as §4
Mus musculus [21] = experiment: Anticonvulsant activity in CF1 albino mouse assessed as inhibition of maximal electroshock-induced seizures at 30 mg/kg, ip after 4 hrs; format: functional, organism-based; set-up: dose 30 mg/kg; summary of the method: as §4
Mus musculus [22] = experiment: Anticonvulsant activity in CF1 albino mouse assessed as inhibition of maximal electroshock-induced seizures at 100 mg/kg, ip after 4 hrs; format: functional, organism-based; set-up: dose 100 mg/kg; summary of the method: as §4
Mus musculus [23] = experiment: Anticonvulsant activity in CF1 albino mouse assessed as inhibition of maximal electroshock-induced seizures at 300 mg/kg, ip after 4 hrs; format: functional, organism-based; set-up: dose 300 mg/kg; summary of the method: as §4
Mus musculus [24] = experiment: Anticonvulsant activity in CF1 albino mouse assessed as inhibition of subcutaneous pentylenetetrazole-induced seizures at 300 mg/kg, ip after 4 hrs; format: functional, organism-based; set-up: dose 300 mg/kg; summary of the method: as §1
Mus musculus [25] = experiment: Neurotoxicity in CF1 albino mouse assessed as motor impairment at 30 mg/kg, ip after 0.5 hrs; format: toxicity, organism-based; set-up: dose 30 mg/kg, route intraperitoneal; conditions: in vivo
Mus musculus [26] = experiment: Neurotoxicity in CF1 albino mouse assessed as motor impairment at 100 mg/kg, ip after 0.5 hrs; format: toxicity, organism-based; set-up: dose 100 mg/kg, route intraperitoneal; conditions: in vivo
Mus musculus [27] = experiment: Neurotoxicity in CF1 albino mouse assessed as motor impairment at 300 mg/kg, ip after 0.5 hrs; format: toxicity, organism-based; set-up: dose 300 mg/kg, route intraperitoneal; conditions: in vivo
Mus musculus [28] = experiment: Neurotoxicity in CF1 albino mouse assessed as motor impairment at 30 mg/kg, ip after 4 hrs; format: toxicity, organism-based; set-up: dose 30 mg/kg, route intraperitoneal; conditions: in vivo
Mus musculus [29] = experiment: Neurotoxicity in CF1 albino mouse assessed as motor impairment at 100 mg/kg, ip after 4 hrs; format: toxicity, organism-based; set-up: dose 100 mg/kg, route intraperitoneal; conditions: in vivo
Mus musculus [30] = experiment: Neurotoxicity in CF1 albino mouse assessed as motor impairment at 300 mg/kg, ip after 4 hrs; format: toxicity, organism-based; set-up: dose 300 mg/kg, route intraperitoneal; conditions: in vivo
Rattus norvegicus [31] = species on record: Rattus norvegicus; experiment: Protective index, ratio of TD50 for rat to ED50 for maximal electroshock-induced rat seizure model
Rattus norvegicus [32] = experiment: Neurotoxicity in Sprague-Dawley rat assessed as motor impairment at 30 mg/kg, po after 0.25 to 4 hrs; conditions: in vivo
Rattus norvegicus [33] = experiment: Anticonvulsant activity in po dosed rat assessed as inhibition of maximal electroshock-induced seizures
Rattus norvegicus [34] = experiment: Anticonvulsant activity in Sprague-Dawley rat assessed as inhibition of maximal electroshock-induced seizures at 30 mg/kg, po after 1 hr
Rattus norvegicus [35] = experiment: Anticonvulsant activity in Sprague-Dawley rat assessed as inhibition of maximal electroshock-induced seizures at 30 mg/kg, po after 2 hrs
Rattus norvegicus [36] = experiment: Anticonvulsant activity in Sprague-Dawley rat assessed as inhibition of maximal electroshock-induced seizures at 30 mg/kg, po after 4 hrs

## CCC(CC)C(=O)Nc1ccc(S(N)(=O)=O)cc1
Mus musculus [1]
  Activity: inactive
Mus musculus [2]
  Activity: inactive
Mus musculus [3]
  Activity: inactive
Mus musculus [4]
  Activity: inactive
Mus musculus [5]
  Activity: inactive
Mus musculus [6]
  Activity: 53.2%
Mus musculus [7]
  Activity: 52.1%
Mus musculus [8]
  Activity: 15.8%
Mus musculus [9]
  Activity: 7.7%
Mus musculus [10]
  Activity: 20.3%
Mus musculus [11]
  Activity: 25.9%
Mus musculus [12]
  Activity: 4.5%
Mus musculus [13]
  Activity: 0.8%
Mus musculus [14]
  Activity: 46.8%
Mus musculus [15]
  Activity: 47.9%
Mus musculus [16]
  Activity: 84.2%
Mus musculus [17]
  Activity: 93.3%
Mus musculus [18]
  Activity: Active
Mus musculus [19]
  Activity: Active
Mus musculus [20]
  Activity: Active
Mus musculus [21]
  Activity: Active
Mus musculus [22]
  Activity: Active
Mus musculus [23]
  Activity: Active
Mus musculus [24]
  Activity: inactive
Mus musculus [25]
  Activity: Non-toxic
Mus musculus [26]
  Activity: Non-toxic
Mus musculus [27]
  Activity: Non-toxic
Mus musculus [28]
  Activity: Non-toxic
Mus musculus [29]
  Activity: Non-toxic
Mus musculus [30]
  Activity: Non-toxic
Rattus norvegicus [31]
  Ratio TD50/ED50: >50.5
Rattus norvegicus [32]
  Activity: Non-toxic
Rattus norvegicus [33]
  ED50: 9.9 mg/kg
Rattus norvegicus [34]
  Activity: Active
Rattus norvegicus [35]
  Activity: Active
Rattus norvegicus [36]
  Activity: Active
